Bioassay records (PubChem BioAssay)
Apaf1 inhib: inhibitors of human Apaf-1 apoptosome | O14727 | reconstituted apoptosome caspase-3 activity, DEVD-Rh110 fluorescence | inhibition, % at 20 µM | hit rate 0.71% among 330,000; active = inhibition of at least 40% at 20 µM
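Assay system: Apoptosome proteins | Medium: pH 7.5 Hepes buffer with CHAPS, BSA, DTT | Also added: Cytochrome c and DEVD-Rh110 substrate | Times: 30 min plus 50 min, RT | Detection: Rhodamine 110 fluorescence at Ex 480/Em 540 nm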
GSTO1 counter: counter-screen for RBBP9 inhibitors: inhibitors of human GSTO1 | P78417 | recombinant GSTO1, activity-based probe fluorescence polarization | AID 1974 | inhibition, % at 5.96 µM | hit rate 1.1% among 300,000;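 active = inhibition above the campaign mean inhibition plus 3 SD, cut at about 35% in these data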
PAD4 FP inh: inhibitors of human PAD4. inhibition, % at 6.36 µM. Q9UM07. recombinant PAD4, RCA probe fluorescence polarization. hit rate 0.41% among 330,000;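 active = percent inhibition above a cutoff equal to the mean of all tested compounds plus 3 SD, cut at about 15% in these data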
Target sequence (Q9UM07 whole entry, looked up): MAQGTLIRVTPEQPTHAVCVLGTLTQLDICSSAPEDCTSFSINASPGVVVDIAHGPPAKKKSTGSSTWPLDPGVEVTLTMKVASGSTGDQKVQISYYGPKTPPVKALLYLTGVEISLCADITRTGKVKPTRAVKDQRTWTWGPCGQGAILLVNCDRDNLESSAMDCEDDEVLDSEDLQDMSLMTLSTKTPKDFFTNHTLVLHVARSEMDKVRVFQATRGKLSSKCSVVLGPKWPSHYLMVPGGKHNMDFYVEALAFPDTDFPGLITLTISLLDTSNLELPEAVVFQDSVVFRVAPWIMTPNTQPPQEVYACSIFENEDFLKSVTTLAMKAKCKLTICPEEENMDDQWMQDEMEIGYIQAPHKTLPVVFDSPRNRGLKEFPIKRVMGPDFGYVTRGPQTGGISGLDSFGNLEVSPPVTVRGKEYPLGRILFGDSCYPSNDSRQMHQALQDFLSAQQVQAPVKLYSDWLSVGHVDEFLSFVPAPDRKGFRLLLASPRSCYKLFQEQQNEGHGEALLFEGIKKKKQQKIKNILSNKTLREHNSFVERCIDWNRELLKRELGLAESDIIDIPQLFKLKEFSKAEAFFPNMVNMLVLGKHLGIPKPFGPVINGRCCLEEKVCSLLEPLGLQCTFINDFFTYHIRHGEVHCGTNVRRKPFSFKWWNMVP
TDP2 inh: TDP2 (human) inhibition, absorbance primary screen; O95551; recombinant TDP2, T5PNP hydrolysis, p-nitrophenol absorbance 415 nm; inhibition, % at 12.8 µM; hit rate 0.34% among 370,000;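 active = inhibition above the mean of all tested compounds plus 3 SD, set per campaign, cut at about 25% in these data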
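Test system: human TDP2 enzyme; Input: 120 nM TDP2 per well; Buffer or medium: Mg2+-containing Tris-HCl buffer, pH 7.5; Reagent: 5 mM T5PNP; Dosing: 12.8 µM single point, 1% DMSO; Incubation: reaction 2 h, 37 °C; Detection: p-Nitrophenol epi absorbance; Read-out: % inhibition relative to enzyme-containing and enzyme-free wells; Replicates: single well per compound.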
SIAE primary: human SIAE inhibition, primary screen | SIAE FP-Rh probe binding, fluorescence polarization | inhibition, % at 9.66 µM | Q9HAT2 | AID 1053197 | hit rate 0.69% among 370,000;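 active = inhibition above a cutoff: mean of compounds within the control limits plus 3 SD of those, cut at about 17% in these data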
TCR-CD3 inh: inhibitors of human TCR-CD3 interaction. hit rate 0.37% among 360,000. inhibition, % at 9.4 µM. TAMRA-labeled TCR probe fluorescence, biochemical. AID 651800;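 note: recombinant mutant TCR 2C K166C tagged with TAMRA read by polarization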
BSA TAMRA ctr: interferes with TAMRA-BSA probe, flagging TCR-CD3 hits. TAMRA-labeled BSA probe fluorescence counterscreen. inhibition, % at 9.4 µM. hit rate 10% among 1,200. shares compounds with TCR-CD3 inh; in the data active = inhibition above about 23%
TCR-CD3 conf: TCR-CD3 interaction inhibition, confirmation. shares compounds with TCR-CD3 inh. inhibition, % at 9.4 µM. TAMRA-labeled TCR probe fluorescence binding assay. AID 652036. hit rate 48% among 1,200
TDP2 confirm: confirmation of human TDP2 inhibitors | shares compounds with TDP2 inh | recombinant human TDP2, absorbance read-out | inhibition, % at 12.8 µM | hit rate 22% among 1,100; in the data active = inhibition above about 25%
SIAE inh conf: confirmation of human SIAE inhibitors. shares compounds with SIAE primary. SIAE FP-Rh activity-based probe, fluorescence polarization. inhibition, % at 9.66 µM. hit rate 13% among 2,300. AID 1117263;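 active = mean inhibition of the replicates above the hit cutoff set in the primary screen, cut at about 17% in these data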;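 note: inhibitors lower polarization as more probe stays unbound to SIAE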
Hits are given with their value; - = inactive; . = no result given. Only some compounds are listed: those with a hit (about 2.4% of all), similar ones and a draw of the others. Cut-off read from the data, not from the text of the source, unless noted: active = inhibition above about 19%; inactive = the rest.

SMILES	Apaf1 inhib	GSTO1 counter	PAD4 FP inh	TDP2 inh	SIAE primary	TCR-CD3 inh	BSA TAMRA ctr	TCR-CD3 conf	SIAE inh conf	others
CC(=O)c1ccccc1NS(=O)(=O)c1ccccc1Cl	-	-	-	-	-	-	.	.	.
O=C1C=C(NCCc2cc(Br)c(O)c(Br)c2)C(=O)c2ncccc21	.	.	.	47.9	-	25.8	-	25.3	.	TDP2 confirm=59.9
NC(=O)N=Nc1c(O)[nH]c2c(Br)cc(Br)cc12	-	-	-	.	.	.	.	.	.
CC(=O)Nc1ccc(C(=O)N/N=C/c2cc(Br)cc(Br)c2O)cc1	-	-	-	-	32.7	39.6	-	41.9	-
Nc1ccc2c(c1)C/C(=C/c1ccco1)C2=O	-	-	-	-	22.8	22.4	-	-	-
COc1cc(C(=O)OCC(=O)N2CCCC2=O)cc(OC)c1C	-	.	-	-	17.1	43.4	-	-	-
COc1ccc2c3c(cccc13)C(=O)CC2	.	.	.	-	72.8	56.9	-	-	-
O=C1Nc2ccccc2C12NCCc1c2[nH]c2ccccc12 (stereo not given)	-	-	-	-	-	-	.	.	.
COc1ccc(/C=N\NC(=O)c2cc(O)c(O)c(O)c2)cc1CN1CCN(c2ccc(F)cc2)CC1	.	52.4	-	-	29.7	23.4	-	22.9	-
CN(Cc1ccccc1)C(=O)c1ccc(Nc2nc(CN)cs2)nc1	.	.	.	-	-	-	.	.	.
CC(=O)N1c2ccc(S(=O)(=O)NCC3CCC(C(=O)NC4CCC(C)CC4)CC3)cc2CC1C (stereo not given)	-	-	-	-	-	-	.	.	.
CC(C)(C)C(=O)c1cn(CC(=O)O)c2ccccc12	-	-	-	-	-	-	.	.	.
CCN(CC)S(=O)(=O)c1ccc(C)c(NC(=O)Cc2ccc(S(=O)(=O)N3CCOCC3)s2)c1	-	-	-	-	-	-	.	.	.
Cc1oc(-c2ccccc2F)nc1CS(=O)CC(=O)NCc1ccc2c(c1)OCO2 (stereo not given)	-	-	-	-	-	-	.	.	.
OCC[C@@H]1C[C@H](O)[C@@H](O)[C@@]2(Cc3ccccc3CO2)O1	-	-	-	-	-	-	.	.	.
CCOc1ccccc1CNc1ccc(O)cc1	.	.	.	25.8	33.6	20.5	-	-	-
CNc1ccc(Br)cc(C(=O)/C=C/c2ccc(OC)cc2OC)c1=O	-	36.1	-	-	21.3	19.5	-	-	-
Cc1c(Br)c(O)c(Br)c2sc(=O)oc12	-	73.7	-	42.0	28.9	25.0	-	-	-	TDP2 confirm=-
CCOC(=O)Nc1ccc(NC(=O)c2c(OC)cccc2OC)cc1	-	-	-	-	-	-	.	.	.
O=C1c2ccccc2-c2onc3ccc(N4CCCC4)c1c23	.	.	.	-	76.3	110.8	186.0	144.8	56.4
O=C(N/N=C/c1cc2c3c(c1O)CCCN3CCC2)c1ccccc1O	.	.	.	-	43.3	69.0	31.1	68.5	36.2
CC(=O)N1CC=C2C(C#N)=C(N)C(C#N)(C#N)C(CCc3ccccc3)C2C1 (stereo not given)	-	-	-	-	-	-	.	.	.
O=C(CNC(=S)N(Cc1ccccc1)Cc1ccccc1F)NCCc1ccccc1	-	-	-	-	-	-	.	.	.
O=C(N/N=C/c1cn(Cc2cccc(F)c2)c2ccccc12)c1cc(O)cc(O)c1	-	.	.	-	36.6	47.3	-	27.0	-
O=C(O)c1ccc(-c2nc(-c3ccccc3)c(-c3cccs3)[nH]2)cc1	-	-	-	-	-	-	.	.	.
SMILES	Apaf1 inhib	GSTO1 counter	PAD4 FP inh	TDP2 inh	SIAE primary	TCR-CD3 inh	BSA TAMRA ctr	TCR-CD3 conf	SIAE inh conf	others
OCCCCCNc1ncnc2ccccc12	-	-	-	-	-	-	.	.	.
Cc1cccc(NC(=O)CSc2nnc(CCC(=O)Nc3ccc(C)c(Cl)c3)n2C)c1	-	-	-	-	-	-	.	.	.
O=C(O)c1ccccc1N(Cc1ccccc1)C(=O)COc1ccccc1	-	-	-	-	-	-	.	.	.
C/C(=N\NC(=O)c1ccc(N2CCCC2=O)cc1)c1ccc(O)cc1O	-	-	-	-	22.3	23.6	-	-	-
c1cc(-c2ccsc2)n2ccnc2c1	.	.	.	-	-	-	.	.	.
O=C(N/N=C\c1c(O)ccc2ccccc12)c1ccc(O)cc1	-	-	-	-	27.2	28.4	-	20.9	-
NNC(=O)c1oc2nc(-c3ccco3)cc(-c3ccco3)c2c1N	-	52.1	-	-	50.5	25.3	-	-	73.9
Oc1c(Br)cc(Br)cc1/C=N/NC(=S)N[C@H]1CC2C=CC1C2 (stereo not given in full)	-	-	-	-	24.2	31.9	-	38.2	24.2
COc1cccc2c1C(=O)c1c(O)c3c(c(O)c1C2=O)CC(O)(C(C)=O)CC3OC1CC(O)C(O)C(C)O1 (stereo not given)	.	.	.	-	68.2	133.6	179.7	141.8	55.3
Cn1cc(C(=O)N/N=C/c2c(O)ccc3ccccc23)ccc1=O	-	38.7	-	-	30.3	37.9	-	24.3	-
O=C(CCc1ccc(S(=O)(=O)N2CCOCC2)cc1)N/N=C/c1ccc(O)c(O)c1O	-	-	-	-	27.9	28.4	-	25.3	-
CCCc1cc(C(=O)Nc2ccc(C(C)=O)cc2)no1	-	-	-	-	-	-	.	.	.
CC(=O)c1ccc(NC(=O)CSc2nc(=O)n(CCN3CCOCC3)c3c2CCC3)cc1	-	-	-	-	-	-	.	.	.
CN(C)c1ccc(/C=N/NC(=O)CCC(=O)NCc2ccccc2)cc1	-	-	-	-	-	-	.	.	.
CCOC(=O)c1c(C)oc2c1c(C=NC1CCS(=O)(=O)C1)c(O)c1ccccc12 (stereo not given)	.	-	-	-	-	-	.	.	.
CS(=O)(=O)c1ccc(C(=O)Nc2nc(-c3ccco3)c(-c3ccco3)s2)cc1	-	.	.	-	46.7	33.5	-	-	-
CC1=C(C(=O)Nc2ccccc2)C(c2ccco2)NC(=O)N1 (stereo not given)	-	-	-	-	-	-	.	.	.
CCOC(=O)C1CCCN(C(=O)C2COc3ccccc3O2)C1 (stereo not given)	.	.	.	-	108.2	28.2	-	-	-
Cc1c(OC(C)C(=O)O)ccc2c3c(c(=O)oc12)CCCC3 (stereo not given)	-	-	-	-	-	-	.	.	.
O=C1Nc2cc(C(=O)NCCCN3CCCC3)ccc2S/C1=C\c1ccccc1	-	-	-	-	-	-	.	.	.
COc1ccc(-c2csc(NC(=S)NC(=O)c3ccc(S(=O)(=O)N(C)C)cc3)n2)cc1OC	-	-	-	-	-	-	.	.	.
CC(C)C1Nc2c(O)cc(Cl)c([N+](=O)[O-])c2C2C=CCC21 (stereo not given)	.	.	.	-	22.3	19.8	-	-	-
